Laboratory results as given in ChEMBL document CHEMBL4038268, “Methylpyrrole inhibitors of BET bromodomains” (Bioorg Med Chem Lett, 2017).
Activity calls are given as the source filed them. The rule behind the calls is not given here.

What was measured:
[1] = target: T1, Bromodomain-containing protein 4 (Homo sapiens, UniProt O60885); assay: Binding affinity to His-tagged BRD4 BD1-BD2 (K57 to K550 residues) (unknown origin) after 1 hr by Alexa-647-conjugated probe based TR-FRET assay
[2] = target: T1, Bromodomain-containing protein 4; assay: Binding affinity to Ile,Leu,Val,Met-[13C-methyl]-labelled BRD4 BD2 (352 to 457 residues) (unknown origin) expressed in Escherichia coli BL21 (DE3) by NMR method
[3] = target: T1, Bromodomain-containing protein 4; assay: Inhibition of BRD4 (unknown origin) expressed in human H1299 cells co-expressing HPV16-LCR/E2 after 24 hrs by Bright Glo-luciferase reporter gene assay; assay type: cell-based
Summary of the method: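 Target-engagement reporter in an H1299-derived line carrying a stably integrated E2 expression cassette and an HPV-LCR-driven luciferase reporter. The read-out is BRD4-dependent E2-mediated transcriptional repression. EC50 is the mean of two measurements.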

[4] = tested on: MX1; assay: Antiproliferative activity against human MX1 cells incubated over 72 hrs by Cell Titre Glo luminescence assay; assay type: functional, cell-based; conditions: MX1, 72 h
Summary of the method: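 Triple-negative breast cancer line MX-1 grown 3 days with compound. Proliferation read with the CellTiter-Glo kit. EC50 is the mean of two measurements.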

[5] = tested on: Liver; assay: Unbound intrinsic clearance in mouse liver microsomes; assay type: ADME, microsome
[6] = Permeability of the compound; assay type: physicochemical; conditions: not told; read-out: permeability
[7] = Oral bioavailability in mouse at 10 mg/kg; assay type: ADME, organism-based; conditions: in vivo
[8] = tested on: Mus musculus; assay: Unbound AUC in mouse at 10 mg/kg, po; assay type: ADME, organism-based; conditions: in vivo
[9] = Half life in mouse at 3 mg/kg, iv; assay type: ADME, organism-based; conditions: in vivo

Structure (SMILES) | Ki [1] | EC50 [3] | other results
CCOC(=O)c1[nH]c(C)c2c1CCCC2=O | 25000 nM |  | Activity [2]: Active
Cc1[nH]c(-c2cc(N)ccc2Oc2ccccc2)cc1C(N)=O | 420 nM | 880 nM | 
Cn1cc(-c2ccccc2Oc2ccccc2)c2cc[nH]c(=O)c21 | 120 nM | 1100 nM | EC50 [4]: 580 nM; CL free [5]: 106700 mL/min/kg; Papp [6]: 13 ×10⁻⁶ cm/s
Cc1[nH]c(-c2c(N)cccc2Oc2ccccc2)cc1C(N)=O | 1600 nM | 2100 nM | 
CCNC(=O)c1ccc(Oc2ccccc2)c(-c2[nH]c(C)c3c2CCCC3=O)c1 | 250 nM | 1400 nM | EC50 [4]: 1400 nM
Cc1[nH]c(-c2ccccc2Oc2ccccc2)c2nc[nH]c(=O)c12 | 1100 nM | 1600 nM | EC50 [4]: 1200 nM; CL free [5]: > 6170 mL/min/kg; Papp [6]: 100 ×10⁻⁶ cm/s
CCS(=O)(=O)Nc1ccc(Oc2ccc(F)cc2)c(-c2cn(C)c3c(=O)[nH]ccc23)c1 | 5.5 nM | 47 nM | bioavailability [7]: 33%; fAUC [8]: 0.06 µM·h; half-life [9]: 5.6 h
COC(=O)c1ccc(Oc2ccccc2)c(-c2[nH]c(C)c3c2CCCC3=O)c1 | 91 nM | 2000 nM | 
Cc1[nH]c(-c2ccccc2Oc2ccccc2)c2c1C(=O)NCC2 | 340 nM | 280 nM | 
Cc1[nH]c(-c2ccccc2)cc1C(N)=O | 12000 nM |  | 
Cc1[nH]c(-c2cc(NS(C)(=O)=O)ccc2Oc2ccc(F)cc2F)c2c1C(=O)CCC2 | 97 nM | 75 nM | 
CCS(=O)(=O)Nc1ccc(Oc2ccccc2)c(-c2[nH]c(C)c3c(=O)[nH]ncc23)c1 | 10 nM | 75 nM | EC50 [4]: 52 nM; CL free [5]: 800 mL/min/kg; Papp [6]: 9.5 ×10⁻⁶ cm/s
Cn1cc(-c2cc(CS(C)(=O)=O)ccc2Oc2ccc(F)cc2F)c2cc[nH]c(=O)c21 | 11 nM | 40 nM | CL free [5]: 400 mL/min/kg; Papp [6]: 40 ×10⁻⁶ cm/s
CCS(=O)(=O)Nc1ccc(Oc2ccc(F)cc2F)c(-c2cn(C)c3c(=O)[nH]ccc23)c1 | 11 nM |  | 
Cc1[nH]c(-c2cc(N)ccc2Oc2ccccc2)c2c1C(=O)CCC2 | 210 nM | 300 nM | EC50 [4]: 230 nM
Cc1[nH]c(-c2cc(NS(C)(=O)=O)ccc2Oc2ccccc2)c2nc[nH]c(=O)c12 | 150 nM | 410 nM | 
Cn1cc(-c2cc(NS(C)(=O)=O)ccc2Oc2ccc(F)cc2F)c2cc[nH]c(=O)c21 | 17 nM | 46 nM | 
Cc1[nH]c(-c2ccccc2Oc2ccccc2)c2c1C(=O)CCC2 | 440 nM | 280 nM | 
Cc1[nH]c(-c2cc(NS(C)(=O)=O)ccc2Oc2ccc(F)cc2F)c2cn[nH]c(=O)c12 | 16 nM | 280 nM | EC50 [4]: 92 nM; CL free [5]: > 250 mL/min/kg; Papp [6]: 6.1 ×10⁻⁶ cm/s

Structure (SMILES) | Ki [1] | EC50 [3] | other results
Cc1[nH]c(-c2cc(S(C)(=O)=O)ccc2Oc2ccc(F)cc2F)c2c1C(=O)CCC2 | 460 nM | 1400 nM | EC50 [4]: 570 nM; CL free [5]: 1400 mL/min/kg
Cc1[nH]c(-c2ccccc2Oc2ccc(Cl)cc2)cc1C(N)=O | 410 nM | 280 nM | 
Cc1[nH]c(-c2cc(S(C)(=O)=O)ccc2Oc2ccc(F)cc2F)cc1C(N)=O | 2200 nM | 4500 nM | EC50 [4]: 3200 nM; CL free [5]: 100 mL/min/kg
Cc1[nH]c(-c2ccccc2Nc2ccccc2)cc1C(N)=O | 450 nM | 2800 nM | 
Cc1[nH]c(-c2cc(NS(C)(=O)=O)ccc2Oc2ccccc2)c2cn[nH]c(=O)c12 | 30 nM | 180 nM | 
Cc1[nH]c(-c2ccccc2Oc2ccccc2)cc1C(N)=O | 270 nM | 450 nM | 
Cc1[nH]c(-c2cc(NS(C)(=O)=O)ccc2Oc2ccccc2)cc1C(N)=O | 280 nM | 1400 nM | 
Cc1[nH]c(-c2ccccc2Oc2ccccc2)c2cn[nH]c(=O)c12 | 37 nM | 220 nM | 
COC(=O)C[C@@H]1N=C(c2ccc(Cl)cc2)c2c(sc(C)c2C)-n2c(C)nnc21 | 17 nM |  | 
Cc1[nH]c(-c2ccccc2N)c2c1C(=O)CCC2 | 9500 nM | 7100 nM | 
Cc1[nH]c(-c2cc(NS(C)(=O)=O)ccc2Oc2ccc(F)cc2F)c2c1C(=O)NCC2 | 84 nM | 420 nM | 
Cn1cc(-c2cc(S(C)(=O)=O)ccc2Oc2ccccc2)c2cc[nH]c(=O)c21 | 17 nM | 91 nM | 
Cc1[nH]c(-c2ccccc2Oc2ccccc2)c2cc[nH]c(=O)c12 | 450 nM | 700 nM | 
Cc1[nH]c(-c2ccccc2N)cc1C(N)=O | 22000 nM | > 10000 nM | EC50 [4]: > 10000 nM
CC(=O)c1cc(-c2ccccc2N)[nH]c1C | 21000 nM |  | Activity [2]: Active
Cc1[nH]c(-c2cc(S(C)(=O)=O)ccc2Oc2ccc(F)cc2F)c2cn[nH]c(=O)c12 | 77 nM | 750 nM | EC50 [4]: 390 nM; CL free [5]: 617 mL/min/kg; Papp [6]: 12 ×10⁻⁶ cm/s
Cc1[nH]c(-c2cc(NS(C)(=O)=O)ccc2Oc2ccccc2)c2c1C(=O)NCC2 | 41 nM | 120 nM | 
Cc1[nH]c(-c2cc(NS(C)(=O)=O)ccc2Oc2ccc(F)cc2F)cc1C(N)=O | 370 nM | 2300 nM | 
